The EternaBench riboswitch data

Tested on: MS2 coat protein
Assay: apparent Kd, MS2 coat protein; higher = weaker binding; RNA-MaP array; FMN 200 µM where present
Summary of the method: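 The apparent Kd is reported as the median of filtered per-cluster binding-curve fits. To get these curves, designs transcribed by stalled E. coli RNA polymerase on Illumina sequencing-chip clusters were titrated with SNAP-549-labelled MS2 coat protein from 0.7 or 1.5 nM, doubling to 3 µM. Titrations were run without and then with constant ligand in 100 mM Tris-HCl pH 7.5, 80 mM KCl, 4 mM MgCl2, BSA, DTT, yeast tRNA and Tween-20, and green signal was normalised to red-channel RNA signal and control-cluster median Fmax.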

[1] = designed as: OFF switch for flavin mononucleotide, no ligand
[2] = ligand present: flavin mononucleotide, designed as: OFF switch for flavin mononucleotide
[3] = designed as: ON switch for flavin mononucleotide, no ligand
[4] = ligand present: flavin mononucleotide, designed as: ON switch for flavin mononucleotide

Row | Sequence | apparent Kd [1] | apparent Kd [2] | apparent Kd [3] | apparent Kd [4]
1 | UUUUUAUUUGAAGGAUAUACUUAACAUGAGGAUCACCCAUGUGGUGUUGUGAGUGAGUGAGUUUAGUAGAAGGUCAAUUAUUUU | 373 nM | 703 nM |  | 
2 | UUAAAUCAUGUAGGAUAUGCAUGGCGAAGCUACGCAGAAGGACAUGAGGAUCACCCAUGUUCUAGCGUCUCAGUAGAGAUGCAA | 18.4 nM | 63.3 nM |  | 
3 | CUCUACAUAGGAUAUACAUGAGGAUCACCCAUGUAUGUUUCGACAUGCGUUUACCUCGGUAGAAGGAUGUAGUA | 68.2 nM | 185 nM |  | 
4 | UGAGUAGCGAAACAAUGCACAUGAGGAUCACCCAUGUCUACACAGGAUAUGCGACGCUCCAGUUAGCAGAAGGGUGAACUCAAA |  |  | 40.2 nM | 82.3 nM
5 | AAAACACAUGAGGAUCACCCAUGUGAGGAUAUGUUAAUUUCGGCCAAAGCCGAAAUUAACAGAAGGCACAUAAA | 49.9 nM | 45.1 nM |  | 
6 | UGGUACUAGUGAGGAUAUGGGAAGAUACAUGAGGAUCACCCAUGUUUAAGAAUGCCGAGAGGCAACUAGAAGGCCCUAGUACCU |  |  | 388 nM | 35.8 nM
7 | AAACGACGUCAGAAGGCCGAUGGAUUUGACCACGGAGGAUAUGACAUGAGGAUCACCCAUGUGGUGCUUCUAACCCGCUGGGCC | 501 nM | 69.7 nM |  | 
8 | UUGGACGUCGUAGGAUAUGUAGGAUAUUCCUACAUGAGGAUCACCCAUGUUGAUAUGGAAGAAGGACAGAAGGACGAUGUCCAU |  |  | 31.8 nM | 4.64 nM
9 | CUUUGAUGAGGAUAUCGAGGUUAGUACAUGAGGAUCACCCAUGUUAUCCAGGUGUCGGUUCGAGAAGGUAUUGGAC | 16.7 nM | 18.5 nM |  | 
10 | GGGUACAUCGGAGGAUAUCAUGUAAAUACAUGAGGAUCACCCAUGUCGAGGGAGACAUCGGAGAUUGAGAAGGCCGAUGUACCG |  |  | 57.4 nM | 460 nM
11 | CGGGAGUCAGGAUAUACGAACAUGUCGCCAGAUGUCAAGGUACAUGAGGAUCACCCAUGUAGAAGGGAGGAGGG | 60.5 nM | 32.7 nM |  | 
12 | GCGAUUUUGUAAGGAUAUACUCUGUGAUGAAGAGUAGAAGGUACUUACAUGAGGAUCACCCAUGUUUAACGAGAUACUAAUCGU |  |  | 42.1 nM | 21.2 nM
13 | AUGCUUCACACAGGAUAUACAUGAGGAUCACCCAUGUGUCCUAGGUAGCUGACACGAGCUACCCGGUAGAAGGGUGUGAAGCAU | 17 nM | 58.4 nM |  | 
14 | GGUCUACAUGAGGAUCACCCAUGUAAGGAUAUCGUCACUGGAGCUUCGGCUCCAGUGACGAGAAGGUACGUAAU | 31.7 nM | 33.7 nM |  | 
15 | GCUAGUAUUGCAGGAUAUUGUGUUUAAGGAUGGCAAGAAGGGCAUUACAUGAGGAUCACCCAUGUUUUCCGUAGUCAUACUAGC | 7.34 nM | 7.28 nM |  | 
16 | AGCUGUGGCCGAGGAUAUCUAUCCCAAAUAACCGAAAUAUAAUCGGACAUGAGGAUCACCCAUGUAGAGAAGGCGGUCUCAGCA |  | 35.1 nM |  | 
17 | UCGAUGCUAGGAUAUACGUAUAAAACCACCGUAGAGUCCUCACAUGAGGAUCACCCAUGUAGAAGGAGCAUCUA | 17.3 nM | 23.4 nM |  | 
18 | GUACUGAAGCUUUGCUUUAGUCGUACAUGAGGAUCACCCAUGUAGGAUAUGGUAGGCAUUGCUUACUAGAAGGAUAGAGUGAUC | 85 nM | 54.9 nM |  | 
19 | CUGGAUCACGCAGGAUAUUACAUGAGGAUCACCCAUGUCAGGACUGCAAUAUCGUCUCCUCAUUGUGAGAAGGGCGGAAUCAUU | 17.7 nM | 86.8 nM |  | 
20 | UUACAGUGCGGGUAGGAUAUGUAGGGUGGUACAUGAGGAUCACCCAUGUAUCCACCCUUCUACCGGCAGAAGGGCCUGUCACUGC |  |  | 17 nM | 13.5 nM
21 | AGUCGUCAAGGAUAUAUAGUGAAGCACAAGCAGUGCCCUCUACAUGAGGAUCACCCAUGUAGAAGGUGGCGACU | 15.6 nM | 14.2 nM |  | 
22 | ACAUGAGGAUCACCCAUGUUGAAUUAGGAUAUUUGACUGCACAUGAGGUUCACCCAUGUUCAACCGGAGAAGGGAUUAAUAAUU |  |  | 82.5 nM | 83.6 nM
23 | GUGGCUGUUAGGCUUGCGUCGGCGACAGAAGGCCAACAUGAGGAUCACCCAUGUACAAAGACCAUGGAGGAUAUGUUGCCAAUG |  |  | 58.2 nM | 7.54 nM
